Reference: ChEMBL document CHEMBL1833966, “Synthesis and evaluation of quinazolin-4-ones as hypoxia-inducible factor-1α inhibitors” (Bioorg Med Chem Lett, 2011)
pIC50: −log10 of the molar value. Calls of active or inactive are those of the source. The rule behind the calls is not given here.

tested on: ME-180; assay: Inhibition of hypoxia-induced HIF1alpha protein accumulation in human HRE-bla-ME180 cells at 1 uM after 17 hrs by Western blot analysis; format: functional, cell-based; settings: not given
Procedure, shortened: (§1)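 HRE-bla ME-180 cells, 1 × 10^6 per well, cultured 6 h, then exposed 17 h to compound in DMSO at 1% oxygen; DMSO under normal atmosphere as negative control. Lysis on ice with protease inhibitor, centrifugation, 25 ug protein on 10% Tris-Glycine SDS-PAGE, PVDF transfer. Blotted with anti-HIF-1α (1:250), β-actin (1:5000) loading control, HRP secondary, luminol detection.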

| SMILES | inhibition |
| --- | --- |
| CCOc1ccccc1-n1c(CN2CCOCC2)nc2ccccc2c1=O | inactive |
| CCOc1ccccc1-n1c(CN2CCNCC2)nc2ccccc2c1=O | Active |

tested on: ME-180; assay: Inhibition of hypoxia-induced HIF1alpha protein accumulation in human HRE-bla-ME180 cells at 10 uM after 17 hrs by Western blot analysis; format: functional, cell-based; settings: not given; procedure, shortened: as §1

| SMILES | inhibition |
| --- | --- |
| CCOc1ccccc1-n1c(CN2CCOCC2)nc2ccccc2c1=O | Active |

target: T1, Hypoxia-inducible factor 1-alpha (Homo sapiens, UniProt Q16665); assay: Ratio of NCGC00056044 IC50 to compound IC50 for hypoxia-induced HIF1alpha activation in human ME180 cells by HRE3-Bla-[…] reporter gene assay; format: cell-based; settings: ME-180
Target sequence in this assay (Q16665 whole entry, looked up): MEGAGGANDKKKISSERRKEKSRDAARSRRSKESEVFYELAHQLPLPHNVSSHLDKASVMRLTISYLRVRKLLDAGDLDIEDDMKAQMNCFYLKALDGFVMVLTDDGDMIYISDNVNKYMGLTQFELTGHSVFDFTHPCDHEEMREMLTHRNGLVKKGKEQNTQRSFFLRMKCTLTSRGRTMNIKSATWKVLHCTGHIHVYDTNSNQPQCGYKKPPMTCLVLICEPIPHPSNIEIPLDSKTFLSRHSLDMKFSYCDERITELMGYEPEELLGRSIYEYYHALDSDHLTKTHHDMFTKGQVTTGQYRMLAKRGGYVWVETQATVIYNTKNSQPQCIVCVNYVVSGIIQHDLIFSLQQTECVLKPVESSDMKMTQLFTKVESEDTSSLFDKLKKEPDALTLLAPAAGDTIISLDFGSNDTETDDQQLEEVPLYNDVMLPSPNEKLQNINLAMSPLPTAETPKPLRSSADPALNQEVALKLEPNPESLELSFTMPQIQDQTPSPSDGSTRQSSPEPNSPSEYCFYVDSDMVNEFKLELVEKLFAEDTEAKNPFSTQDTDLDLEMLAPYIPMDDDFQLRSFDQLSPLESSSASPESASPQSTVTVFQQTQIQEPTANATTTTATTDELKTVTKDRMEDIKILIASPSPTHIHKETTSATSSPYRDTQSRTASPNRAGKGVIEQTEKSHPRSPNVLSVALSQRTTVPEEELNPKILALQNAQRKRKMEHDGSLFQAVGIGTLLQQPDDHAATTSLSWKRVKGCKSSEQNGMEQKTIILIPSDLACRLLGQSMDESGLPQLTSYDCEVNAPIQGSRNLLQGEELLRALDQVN

| SMILES | Ratio IC50 |
| --- | --- |
| CCOc1ccccc1-n1c(CN2CCNCC2)nc2ccccc2c1=O | 5 |

target: T1, Hypoxia-inducible factor 1-alpha; assay: Inhibition of hypoxia-induced HIF1alpha activation in human ME180 cells by HRE3-Bla-[…] reporter gene assay; format: cell-based, ME-180; settings: me-180
Procedure, shortened: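 HRE-bla ME-180 reporter cells, 2500 per well, given compound by pin transfer (261-fold dilution), then held 17 h at 37 °C under 1% oxygen. LiveBLAzer B/G FRET β-lactamase substrate added, 2.5 h at room temperature; fluorescence read at 405 nm excitation, 460 and 530 nm emission. IC50 is the mean of three independent experiments.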
Target sequence in this assay (Q16665 whole entry): as the sequence (Q16665 whole entry, looked up) above

| SMILES | IC50 |
| --- | --- |
| CCOc1ccccc1-n1c(CN2CCCCC2)nc2ccccc2c1=O | Not Active |
| O=C(c1ccco1)N1CCN(Cc2nc3ccccc3c(=O)n2-c2ccc(F)cc2)CC1 | Not Active |
| COc1ccc(-n2c(CN3CCNCC3)nc3ccccc3c2=O)cc1 | Not Active |
| O=C(c1ccco1)N1CCN(Cc2nc3ccccc3c(=O)n2-c2ccccc2)CC1 | Not Active |
| O=C(c1ccco1)N1CCN(Cc2nc3ccccc3c(=O)n2-c2ccccc2[N+](=O)[O-])CC1 | Not Active |
| O=C(c1ccco1)N1CCN(Cc2nc3ccccc3c(=O)n2-c2ccccc2C(F)(F)F)CC1 | Not Active |

Results, then the compound that gave them:

| IC50 | SMILES |
| --- | --- |
| Not Active | O=C(c1ccco1)N1CCN(Cc2nc3ccccc3c(=O)n2-c2ccccc2Cl)CC1 |
| Not Active | Cc1ccccc1-n1c(CN2CCN(C(=O)c3ccco3)CC2)nc2ccccc2c1=O |
| Not Active | O=C(c1ccco1)N1CCN(Cc2nc3ccccc3c(=O)n2-c2ccccc2F)CC1 |
| Not Active | O=C(c1ccco1)N1CCN(Cc2nc3ccccc3c(=O)n2-c2ccccc2Oc2ccccc2)CC1 |
| Not Active | CCOc1ccccc1-n1c(CN2CCN(C(=O)c3ccco3)CC2)nc2ccc(I)cc2c1=O |
| Not Active | CCOc1ccccc1-n1c(CN2CCN(C(=O)c3ccco3)CC2)nc2cc(OC)c(OC)cc2c1=O |
| Not Active | CC(C)(C)c1ccccc1-n1c(CN2CCN(C(=O)c3ccco3)CC2)nc2ccccc2c1=O |
| Not Active | CCOc1ccccc1-n1c(CN2CCN(C(=O)c3ccco3)CC2)nc2cccc(OC)c2c1=O |
| Not Active | O=C(c1ccco1)N1CCN(Cc2nc3ccccc3c(=O)n2-c2ccccc2OCc2ccccc2)CC1 |

same assay, conditions: read-out: IC50

| SMILES | pIC50 |
| --- | --- |
| CCOc1ccccc1-n1c(CN2CCN(C(=O)c3ccco3)CC2)nc2ccccc2c1=O | 6.37 |
| CC(C)COc1ccccc1-n1c(CN2CCNCC2)nc2ccccc2c1=O | 5.21 |
| O=c1c2ccccc2nc(CN2CCNCC2)n1-c1ccccc1OCc1ccccc1 | 4.64 |
| CCOc1ccccc1-n1c(CN2CCN(Cc3ccccc3)CC2)nc2ccccc2c1=O | 4.56 |
| CCOc1ccccc1-n1c(CN2CCN(C)CC2)nc2ccccc2c1=O | 6.09 |
| CCOc1ccccc1-n1c(CN2CCN(C(=O)c3ccccc3)CC2)nc2ccccc2c1=O | 5.77 |
| CCOc1ccccc1-n1c(CN2CCCNCC2)nc2ccccc2c1=O | 6.80 |
| COc1ccc([N+](=O)[O-])cc1-n1c(CN2CCNCC2)nc2ccccc2c1=O | 5.38 |
| CCOc1ccccc1-n1c(CN2CCN(C(=O)c3ccco3)CC2)nc2cccc(C)c2c1=O | 5.92 |
| CCSc1ccccc1-n1c(CN2CCNCC2)nc2ccccc2c1=O | 5.46 |
| CCNc1ccccc1-n1c(CN2CCNCC2)nc2ccccc2c1=O | 5.39 |
| COc1ccc(C(F)(F)F)cc1-n1c(CN2CCNCC2)nc2ccccc2c1=O | 6.70 |
| COc1ccccc1-n1c(CN2CCN(C(=O)c3ccco3)CC2)nc2ccccc2c1=O | 5.48 |
| CCOc1ccccc1-n1c(CC2CCN(C(=O)c3ccco3)CC2)nc2ccccc2c1=O | 4.56 |
| CCOc1ccccc1-n1c(CN2CCOCC2)nc2ccccc2c1=O | 4.56 |
| CCOc1ccccc1-n1c(CN2CCNCC2)nc2ccccc2c1=O | 7.05 |
| CCOC(=O)N1CCN(Cc2nc3ccccc3c(=O)n2-c2ccccc2OCC)CC1 | 5.03 |
| CCOc1ccccc1-n1c(CN2CCN(C(C)=O)CC2)nc2ccccc2c1=O | 6.33 |
